Assay results taken from ChEMBL document CHEMBL4024792, “(N-Hydroxycarbonylbenylamino)quinolines as Selective Histone Deacetylase 6 Inhibitors Suppress Growth of Multiple Myeloma in Vitro and in Vivo” (J Med Chem, 2018).

Columns and labels:
[1] = molecular target: T1, Histone deacetylase 11 (Homo sapiens, UniProt Q96DB2); assay: Inhibition of recombinant human N-terminal Strep2-tagged HDAC11 (1 to 347 residues) expressed in baculovirus infected insect cells using Boc-Lys(TFA)-AMC as substrate after 60 mins by fluorescence assay
T1 sequence (Q96DB2 whole entry): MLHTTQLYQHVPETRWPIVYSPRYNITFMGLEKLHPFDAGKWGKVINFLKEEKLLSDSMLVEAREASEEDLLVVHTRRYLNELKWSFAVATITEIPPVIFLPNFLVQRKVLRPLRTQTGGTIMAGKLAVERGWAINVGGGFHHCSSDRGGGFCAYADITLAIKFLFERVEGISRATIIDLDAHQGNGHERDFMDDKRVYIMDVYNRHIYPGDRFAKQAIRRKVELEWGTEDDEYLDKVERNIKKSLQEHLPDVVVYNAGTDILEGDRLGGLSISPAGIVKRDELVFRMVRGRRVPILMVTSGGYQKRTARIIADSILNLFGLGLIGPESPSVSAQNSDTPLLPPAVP

[2] = molecular target: T2, NAD-dependent protein deacetylase sirtuin-1 (Homo sapiens, UniProt Q96EB6); assay: Inhibition of recombinant human N-terminal His-tagged SIRT1 (1 to 747 end residues) expressed in Escherichia coli using Ac-RHK-K(Ac)-AMC as substrate after 30 mins in presence of NAD+ by fluorescence assay
T2 sequence (Q96EB6 whole entry): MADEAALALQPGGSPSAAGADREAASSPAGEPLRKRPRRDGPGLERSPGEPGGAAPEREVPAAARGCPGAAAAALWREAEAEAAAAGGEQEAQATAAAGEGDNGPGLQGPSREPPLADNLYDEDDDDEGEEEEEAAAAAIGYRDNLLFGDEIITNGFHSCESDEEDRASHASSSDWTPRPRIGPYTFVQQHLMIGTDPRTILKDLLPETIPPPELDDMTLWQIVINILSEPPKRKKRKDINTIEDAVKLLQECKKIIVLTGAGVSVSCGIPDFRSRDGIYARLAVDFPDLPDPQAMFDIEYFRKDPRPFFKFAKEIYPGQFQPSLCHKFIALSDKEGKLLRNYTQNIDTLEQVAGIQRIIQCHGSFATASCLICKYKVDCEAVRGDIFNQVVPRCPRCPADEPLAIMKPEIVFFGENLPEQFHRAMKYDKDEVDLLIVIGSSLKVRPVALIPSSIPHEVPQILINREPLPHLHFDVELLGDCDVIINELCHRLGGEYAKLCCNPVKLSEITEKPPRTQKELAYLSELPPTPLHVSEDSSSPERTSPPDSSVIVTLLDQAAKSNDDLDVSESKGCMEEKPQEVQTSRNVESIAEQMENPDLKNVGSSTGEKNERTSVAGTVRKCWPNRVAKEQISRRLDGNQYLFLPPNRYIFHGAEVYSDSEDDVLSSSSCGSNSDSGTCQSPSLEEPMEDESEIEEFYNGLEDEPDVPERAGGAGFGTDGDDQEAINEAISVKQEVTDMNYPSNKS

[3] = molecular target: Histone deacetylase 3/Nuclear receptor corepressor 2 (HDAC3/NCoR2) (Homo sapiens, UniProt O15379); assay: Inhibition of full length recombinant human C-terminal His-tagged HDAC3/N-terminal GST-tagged NCOR2 (395 to 489 residues) expressed in insect cells using RHK-K(Ac)-AMC as substrate after 60 mins by fluorescence assay
[4] = molecular target: Histone deacetylase 5 (Homo sapiens, UniProt Q9UQL6); assay: Inhibition of recombinant human C-terminal His-tagged HDAC5 (656 to 1122 residues) expressed in insect cells using Boc-K(Ac)-AMC as substrate after 60 mins by fluorescence assay
[5] = molecular target: T3, Polyamine deacetylase HDAC10 (Homo sapiens, UniProt Q969S8); assay: Inhibition of human HDAC10 using RHKKAc as substrate
T3 sequence (Q969S8 whole entry): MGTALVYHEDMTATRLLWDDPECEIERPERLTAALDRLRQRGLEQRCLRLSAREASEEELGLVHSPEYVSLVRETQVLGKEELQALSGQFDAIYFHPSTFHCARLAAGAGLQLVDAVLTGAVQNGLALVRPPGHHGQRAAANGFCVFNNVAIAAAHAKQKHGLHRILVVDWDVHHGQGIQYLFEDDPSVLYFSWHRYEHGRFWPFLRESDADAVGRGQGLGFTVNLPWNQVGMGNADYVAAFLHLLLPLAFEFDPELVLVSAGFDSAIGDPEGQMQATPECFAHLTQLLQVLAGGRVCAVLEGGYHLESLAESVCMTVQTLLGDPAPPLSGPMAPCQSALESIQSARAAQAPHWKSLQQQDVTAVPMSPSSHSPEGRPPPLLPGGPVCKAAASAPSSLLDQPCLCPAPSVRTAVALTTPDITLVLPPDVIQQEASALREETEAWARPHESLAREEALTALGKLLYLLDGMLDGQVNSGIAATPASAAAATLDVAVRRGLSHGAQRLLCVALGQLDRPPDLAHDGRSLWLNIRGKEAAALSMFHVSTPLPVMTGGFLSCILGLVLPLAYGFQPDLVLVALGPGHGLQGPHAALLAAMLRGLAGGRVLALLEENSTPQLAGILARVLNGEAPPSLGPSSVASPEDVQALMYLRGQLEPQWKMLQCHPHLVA

[6] = tested on: U-266; assay: Cell cycle arrest in human U266 cells assessed as accumulation at sub-G1 phase at 5 uM after 24 hrs by propidium iodide staining based flow cytometry (reference value: 10.76%); assay type: functional
[7] = Half life in human hepatocytes at 10 uM by LC-MS/MS analysis; assay type: ADME, cell-based, Hepatocyte
In short: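 Substrate depletion in cryopreserved hepatocytes (male SD rat, male beagle dog, human). Compound at 10 µM incubated at 37 °C for up to 4 h. Cell density approximately 0.5 × 10^6 hepatocytes/well for rat and dog, 0.24 × 10^6/well for human. Half-life and CLint derived from depletion; % remaining at 60 min also reported.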

[8] = tested on: U-266; assay: Cell cycle arrest in human U266 cells assessed as accumulation at G0/G1 phase at 5 uM after 24 hrs by propidium iodide staining based flow cytometry (reference value: 40.29%); assay type: functional
[9] = Apparent permeability from basolateral to apical side in human Caco2 cells at 10 uM after 2 hrs by LC-MS/MS analysis; assay type: ADME, cell-based; conditions: Caco-2
In short: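 Caco-2 cells seeded at 8.4 × 10^4 cells/cm2 on polycarbonate inserts for 21 days. For A→B, donor was apical (HBSS/MES pH 6.5, 10 µM compound) and receiver basolateral (HBSS/HEPES pH 7.4). For B→A, donor was basolateral (HBSS/HEPES pH 7.4, 10 µM) and receiver apical (HBSS/MES pH 6.5). Incubated at 37 °C for 2 h. Receiver sampled at 30, 60, 90 and 120 min, donor at 0 and 120 min.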

Histone deacetylase 3/Nuclear receptor corepressor 2 (HDAC3/NCoR2), sequence (O15379 whole entry, the tested form may be a part): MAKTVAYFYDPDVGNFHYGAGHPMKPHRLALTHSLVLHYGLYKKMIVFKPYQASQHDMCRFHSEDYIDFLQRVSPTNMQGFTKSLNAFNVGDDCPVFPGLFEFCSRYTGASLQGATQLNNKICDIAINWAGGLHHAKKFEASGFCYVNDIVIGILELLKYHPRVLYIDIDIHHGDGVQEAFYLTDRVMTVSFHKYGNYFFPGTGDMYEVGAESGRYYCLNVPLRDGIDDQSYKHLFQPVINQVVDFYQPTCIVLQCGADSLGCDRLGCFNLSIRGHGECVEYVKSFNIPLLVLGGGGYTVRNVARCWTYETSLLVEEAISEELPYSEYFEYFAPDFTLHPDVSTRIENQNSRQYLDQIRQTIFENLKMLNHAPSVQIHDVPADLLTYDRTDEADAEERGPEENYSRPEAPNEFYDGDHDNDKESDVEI
Histone deacetylase 3/Nuclear receptor corepressor 2 (HDAC3/NCoR2), sequence (Q9Y618 whole entry, further chain, the tested form may be a part): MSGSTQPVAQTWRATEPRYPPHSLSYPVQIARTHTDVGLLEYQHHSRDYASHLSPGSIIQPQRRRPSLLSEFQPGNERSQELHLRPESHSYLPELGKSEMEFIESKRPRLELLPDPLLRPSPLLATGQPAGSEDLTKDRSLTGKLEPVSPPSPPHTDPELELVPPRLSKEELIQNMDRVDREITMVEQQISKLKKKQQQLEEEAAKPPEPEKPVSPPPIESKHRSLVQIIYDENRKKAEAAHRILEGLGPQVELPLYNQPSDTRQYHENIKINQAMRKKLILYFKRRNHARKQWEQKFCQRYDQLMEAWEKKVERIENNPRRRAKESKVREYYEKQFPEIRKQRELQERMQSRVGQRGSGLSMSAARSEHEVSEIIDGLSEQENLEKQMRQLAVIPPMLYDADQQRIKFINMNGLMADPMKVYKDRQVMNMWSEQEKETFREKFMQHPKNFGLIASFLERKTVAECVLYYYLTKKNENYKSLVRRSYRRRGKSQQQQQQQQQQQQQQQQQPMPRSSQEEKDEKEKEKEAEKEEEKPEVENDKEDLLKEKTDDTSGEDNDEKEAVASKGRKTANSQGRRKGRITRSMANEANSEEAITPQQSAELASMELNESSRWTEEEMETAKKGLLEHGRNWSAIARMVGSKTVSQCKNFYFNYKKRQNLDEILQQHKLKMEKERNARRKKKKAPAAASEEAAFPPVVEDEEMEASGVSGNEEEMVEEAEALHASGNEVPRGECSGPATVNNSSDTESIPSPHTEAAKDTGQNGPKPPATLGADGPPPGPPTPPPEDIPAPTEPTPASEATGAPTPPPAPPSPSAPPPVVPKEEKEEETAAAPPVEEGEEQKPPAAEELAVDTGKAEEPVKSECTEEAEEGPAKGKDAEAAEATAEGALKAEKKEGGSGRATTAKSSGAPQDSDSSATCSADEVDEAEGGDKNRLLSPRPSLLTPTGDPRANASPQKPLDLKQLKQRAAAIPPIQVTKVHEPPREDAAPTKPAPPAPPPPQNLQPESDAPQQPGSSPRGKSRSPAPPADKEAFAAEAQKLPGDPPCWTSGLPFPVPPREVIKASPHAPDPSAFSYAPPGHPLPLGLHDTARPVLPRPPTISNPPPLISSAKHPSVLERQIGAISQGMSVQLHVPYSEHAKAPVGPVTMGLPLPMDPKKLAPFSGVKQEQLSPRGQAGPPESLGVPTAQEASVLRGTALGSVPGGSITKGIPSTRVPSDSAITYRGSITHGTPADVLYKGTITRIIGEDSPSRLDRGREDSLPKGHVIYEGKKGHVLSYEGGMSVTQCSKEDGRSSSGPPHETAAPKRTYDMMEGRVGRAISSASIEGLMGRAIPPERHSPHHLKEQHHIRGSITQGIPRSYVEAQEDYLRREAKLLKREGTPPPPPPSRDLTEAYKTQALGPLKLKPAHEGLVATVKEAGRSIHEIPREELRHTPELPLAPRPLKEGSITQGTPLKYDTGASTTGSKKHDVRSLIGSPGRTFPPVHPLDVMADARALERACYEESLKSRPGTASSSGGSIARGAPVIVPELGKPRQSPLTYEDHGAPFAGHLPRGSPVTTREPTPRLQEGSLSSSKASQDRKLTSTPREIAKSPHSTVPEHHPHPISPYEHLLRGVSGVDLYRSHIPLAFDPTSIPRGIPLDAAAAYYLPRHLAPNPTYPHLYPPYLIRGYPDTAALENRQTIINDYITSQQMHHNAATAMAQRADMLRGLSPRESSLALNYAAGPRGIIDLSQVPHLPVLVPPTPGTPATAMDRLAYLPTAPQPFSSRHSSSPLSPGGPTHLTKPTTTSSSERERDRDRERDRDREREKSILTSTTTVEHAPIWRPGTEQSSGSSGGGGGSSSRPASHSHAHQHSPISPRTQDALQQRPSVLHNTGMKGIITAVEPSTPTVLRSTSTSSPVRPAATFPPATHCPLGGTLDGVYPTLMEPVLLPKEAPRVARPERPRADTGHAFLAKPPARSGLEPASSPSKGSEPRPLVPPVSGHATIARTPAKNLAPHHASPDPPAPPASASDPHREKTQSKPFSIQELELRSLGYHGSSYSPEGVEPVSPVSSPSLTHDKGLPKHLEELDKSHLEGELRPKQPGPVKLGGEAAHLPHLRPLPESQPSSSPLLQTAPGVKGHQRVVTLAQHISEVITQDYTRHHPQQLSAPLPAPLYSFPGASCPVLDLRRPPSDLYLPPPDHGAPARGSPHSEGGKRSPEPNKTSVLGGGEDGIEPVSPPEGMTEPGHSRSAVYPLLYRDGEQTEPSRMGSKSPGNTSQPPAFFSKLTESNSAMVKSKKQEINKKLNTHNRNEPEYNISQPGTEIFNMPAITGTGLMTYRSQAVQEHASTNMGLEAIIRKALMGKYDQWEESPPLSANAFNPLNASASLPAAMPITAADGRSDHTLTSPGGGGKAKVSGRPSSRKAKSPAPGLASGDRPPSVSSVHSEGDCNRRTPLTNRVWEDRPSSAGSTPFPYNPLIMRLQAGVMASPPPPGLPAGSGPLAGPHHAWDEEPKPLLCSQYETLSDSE
Histone deacetylase 5, sequence (Q9UQL6 whole entry, the tested form may be a part): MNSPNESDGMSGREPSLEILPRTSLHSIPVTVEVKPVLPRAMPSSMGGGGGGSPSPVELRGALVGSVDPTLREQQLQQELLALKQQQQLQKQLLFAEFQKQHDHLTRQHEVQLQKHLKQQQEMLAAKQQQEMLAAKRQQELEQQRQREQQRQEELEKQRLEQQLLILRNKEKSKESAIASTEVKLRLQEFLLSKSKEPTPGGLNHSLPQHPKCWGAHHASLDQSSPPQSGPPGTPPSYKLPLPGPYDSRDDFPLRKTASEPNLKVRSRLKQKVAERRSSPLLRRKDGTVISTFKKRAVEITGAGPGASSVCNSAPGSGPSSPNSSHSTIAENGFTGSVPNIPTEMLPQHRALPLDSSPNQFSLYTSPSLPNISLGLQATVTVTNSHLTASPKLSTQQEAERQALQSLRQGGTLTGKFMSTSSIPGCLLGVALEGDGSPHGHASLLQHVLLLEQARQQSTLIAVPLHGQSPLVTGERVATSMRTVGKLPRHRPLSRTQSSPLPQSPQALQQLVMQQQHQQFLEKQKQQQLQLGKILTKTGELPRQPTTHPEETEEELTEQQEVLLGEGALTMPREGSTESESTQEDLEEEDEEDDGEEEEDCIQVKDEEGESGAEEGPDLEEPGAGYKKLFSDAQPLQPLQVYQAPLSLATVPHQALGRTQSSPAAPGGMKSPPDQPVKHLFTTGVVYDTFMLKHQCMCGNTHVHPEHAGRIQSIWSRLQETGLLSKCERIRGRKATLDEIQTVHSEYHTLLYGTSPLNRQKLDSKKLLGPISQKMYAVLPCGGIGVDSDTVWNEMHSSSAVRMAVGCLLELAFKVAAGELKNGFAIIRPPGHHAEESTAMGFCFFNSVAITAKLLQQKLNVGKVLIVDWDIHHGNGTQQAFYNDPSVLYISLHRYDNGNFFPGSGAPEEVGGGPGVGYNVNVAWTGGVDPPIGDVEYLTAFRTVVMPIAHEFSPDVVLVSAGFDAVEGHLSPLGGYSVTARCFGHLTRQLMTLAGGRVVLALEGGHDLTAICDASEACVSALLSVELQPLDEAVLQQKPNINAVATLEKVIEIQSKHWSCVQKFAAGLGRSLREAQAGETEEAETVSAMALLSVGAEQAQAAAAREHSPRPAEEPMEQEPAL

Row | SMILES | IC50 [1] | IC50 [2] | IC50 [3] | IC50 [4] | IC50 [5] | Activity [6] | half-life at 10 µM [7] | Activity [8] | Papp B→A at 2 h, 10 µM [9]
1 | O=C(NO)c1ccc(CNc2cccc3ncccc23)cc1 | 1 µM | > 20 µM | 5.48 µM | 2.25 µM | 1.26 µM |  |  |  | 
2 | O=C(NO)c1ccc(CNc2cccc3cccnc23)cc1 | 0.376 µM | > 20 µM | 7.75 µM | 3.11 µM | 9.79 µM | 17.82% | 4 h | 52.88% | 20.1 ×10⁻⁶ cm/s
